Most compounds without a hit are left out; they make up all but 1.9% or so of the library.
TbHK1 inh – blocks Trypanosoma brucei hexokinase 1 activity | 220,000 compounds, 0.11% hits | recombinant TbHK1, G6PDH-coupled NADH A340 | inhibition, % at 10 µM;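 active = inhibition of 50% or more in the single-dose primary screen; inactive = inhibition below 50%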
Runt-SMMHC FRET – inhibitors of human RUNX1 Runt domain binding to CBFb-SMMHC; Q01196+Q13951; Cerulean-Runt/Venus-CBFb-SMMHC FRET ratio 530/480, 1 h; inhibition, % at 20 µM; 220,000 compounds, 0.74% hits; AID 1434;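 active = mean inhibition across duplicate retests at 20 µM reaching about 50%, limit read from the data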;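 note: inhibitors lower the FRET ratio by blocking Runt binding to CBFb-SMMHC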
Runt-CBFb FRET – blocks binding of human RUNX1 Runt domain to CBFb | AID 1496 | 220,000 compounds, 0.46% hits | inhibition, % at 20 µM | Q01196+Q13951 | Cerulean-Runt/Venus-CBFb FRET ratio 530/480, 1 h;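 active = inhibition over about 50% at 20 µM in the single-dose screen, limit read from the data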
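Assay system: Cerulean-Runt domain / Medium: Tris 50 mM pH 7.5, KCl, K2SO4, 0.01% BSA / Timing: protein complex preformed 1 h, compound exposure 1 h, room temperature, dark / Measured by: FRET, excitation 422 nm, emission at 530 and 480 nm / Evaluation: loss of energy transfer signal / Control set: 5 µM unlabeled CBFb as full-inhibition high control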
RanGTP-Impb inh – disruptors of Ran-importin-beta complex formation – biochemical, FRET, CFP-Ran, YFP-importin-beta, homogeneous, primary screen; cell-free CFP-Ran/YFP-importin-beta FRET ratio; inhibition, % (test concentration not listed); 300,000 compounds, 1.1% hits;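 active = more than half of the replicate wells show a fall in the fluorescence ratio signal beyond about 16%, limit read from the data, passing the limit was not always enough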
Hck Nef HTS – inhibitors of human Hck kinase activated by Nef; 220,000 compounds, 0.68% hits; AID 463187; Recombinant Hck-YEEI plus Nef, Z-Lyte FRET kinase assay; inhibition, % at 20 µM; P08631;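 active = Hck-Nef kinase inhibition above about 50%, limit read from the data; inactive = inhibition below that limit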
Target sequence (P08631 whole entry, looked up): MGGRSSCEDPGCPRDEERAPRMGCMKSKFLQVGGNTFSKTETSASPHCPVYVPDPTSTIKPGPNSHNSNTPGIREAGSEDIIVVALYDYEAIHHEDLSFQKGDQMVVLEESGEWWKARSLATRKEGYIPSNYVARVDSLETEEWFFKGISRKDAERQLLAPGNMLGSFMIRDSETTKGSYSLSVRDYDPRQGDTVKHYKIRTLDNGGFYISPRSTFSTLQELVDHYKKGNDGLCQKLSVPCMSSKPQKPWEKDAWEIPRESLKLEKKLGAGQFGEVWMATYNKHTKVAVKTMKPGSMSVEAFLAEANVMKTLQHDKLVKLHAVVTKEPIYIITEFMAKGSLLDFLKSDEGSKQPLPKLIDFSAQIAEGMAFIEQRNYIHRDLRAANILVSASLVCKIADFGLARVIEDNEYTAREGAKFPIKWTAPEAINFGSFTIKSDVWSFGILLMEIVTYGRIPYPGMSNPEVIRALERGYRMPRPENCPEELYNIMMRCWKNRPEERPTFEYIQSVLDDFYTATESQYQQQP
A number is an active result; i = inactive; ? = inconclusive; nt = no result given.

SMILES	TbHK1 inh	Runt-SMMHC FRET	Runt-CBFb FRET	RanGTP-Impb inh	Hck Nef HTS
CC1(CC(=O)N/N=C/c2cc([N+](=O)[O-])c(O)cc2O)OCCO1	i	i	i	i	i
CC1(C)CC(=O)C(C(O)c2ccccc2)C(C)(C)N1 (stereo not drawn)	nt	nt	nt	i	nt
Cc1ccc(/C=C/C(=O)c2ccc(C)cc2)cc1	i	i	i	i	i
Cc1ccc(NC(=O)CN2C(=O)/C(=C3\SC(=S)N(C4CCS(=O)(=O)C4)C3=O)c3ccccc32)cc1 (stereo not drawn)	i	i	i	nt	97.0
CCOC(=O)C(C#N)=C1CCN(Cc2ccccc2)CC1	nt	nt	nt	51	nt
Cn1c2ccccc2c2nnc(NN)nc21	i	i	i	i	i
CCn1nc(C)c(CN2CCC(n3nccc3NC(=O)Cc3ccccc3)CC2)c1C	nt	nt	nt	i	nt
Cc1cccc(/C=N/NC(=O)c2ccc(NC(=O)c3cccc(Cl)c3)cc2)n1	nt	nt	nt	i	nt
Cc1ccc(CNc2nc(N)c([N+](=O)[O-])c(Nc3ccc(F)cc3)n2)cc1	i	i	i	18.8	i
N#Cc1c2c(c(NCCCN3CCOCC3)n3c1nc1ccccc13)CCC2	i	i	i	i	61
CC(C)N1CCc2c(sc(NC(=O)c3ccc(S(=O)(=O)N(C)CC4CCCO4)cc3)c2C(N)=O)C1 (stereo not drawn)	nt	nt	nt	72	nt
COc1ccc(-c2oc3ccccc3c2C(=O)Oc2ccccc2)cc1	nt	nt	nt	i	nt
Cc1ncc(CO)c(/C=N/NC(=O)c2ccc(O)cc2)c1O	i	63	i	44	i
O=C(NCc1cccc(Cl)c1)c1ccc2nc[nH]c2c1	i	i	i	i	i
Cc1cccn2c(=O)c3cc(C#N)c(=N)n(Cc4cccnc4)c3nc12	i	nt	nt	nt	i
COc1cc(C(=S)N2CCCC2)cc(OC)c1O	i	i	i	nt	i
CC(C)c1cc(NCCCN2CCOCC2)n2c(nc3ccccc32)c1C#N	i	i	i	?	54
COCCNC(=O)c1c(N)n(CCCn2ccnc2)c2nc3ccccc3nc12	i	i	i	113	i
Cc1ccc(N(CC(=O)NCc2ccccc2)C(=O)c2csnn2)c(C)c1	nt	nt	nt	i	nt
CC(C)CN(C(=O)CN1CCc2ccccc21)c1c(N)n(CC(C)C)c(=O)[nH]c1=O	i	72.5	i	i	i
COc1ccc2cc(-c3ccccc3)c(=O)oc2c1	nt	nt	nt	i	nt
O=c1cc(N2CCc3ccccc3C2)[nH]c(=O)n1-c1ccc(Cl)cc1	i	i	i	117	i
O=C(CSC1CS(=O)(=O)c2cc([N+](=O)[O-])ccc21)NNC(=O)c1ccccc1 (stereo not drawn)	i	i	i	18	i
Cc1ccc(C)c(-n2c3nc(=O)n(C)c(=O)c-3cc3ccccc32)c1	i	81.0	i	133.3	i
Cc1cccc(C(=O)N2CCCC(N3CCN(c4ccccc4)CC3)C2)n1 (stereo not drawn)	nt	nt	nt	i	nt
SMILES	TbHK1 inh	Runt-SMMHC FRET	Runt-CBFb FRET	RanGTP-Impb inh	Hck Nef HTS
CC(C)(C)NC(=O)c1cc(-c2ccc3c(c2)OCO3)nc2ccccc12	nt	nt	nt	i	nt
CCN(CC)c1ccc2cc(-c3nnc(-c4ccccc4)o3)c(=O)oc2c1	i	83	i	115	i
Cc1csc(Nc2nc(N)c(C(=O)Nc3cc(Cl)ccc3F)o2)n1	nt	nt	nt	i	nt
Cc1cc(=O)[nH]c(-c2cccnc2)n1	i	i	i	22	i
COc1ccc(-n2c(NC(=O)c3ccc(Br)o3)c(C#N)c3nc4ccccc4nc32)cc1	i	i	88	155	i
O=C(CN1C(=O)COc2ccc(S(=O)(=O)N3CCCCC3)cc21)NCc1ccc(F)cc1	nt	nt	nt	51	nt
C=C(C)C1CC=C(C)/C(=N\NC(=S)Nc2ccc(C)cc2)C1 (stereo not drawn)	i	i	i	i	i
CC(C)(C)n1nc2c(c1NC(=O)Cc1ccc([N+](=O)[O-])cc1)CS(=O)(=O)C2	nt	nt	nt	i	nt
Cc1cccn2c(=O)c3cc(C(N)=S)c(=N)n(CCCOC(C)C)c3nc12	i	65.3	56.8	173.9	i
CCC(=O)Nc1nn(C)c2nc3c(C)cccc3cc12	i	i	i	22.5	i
CCCCC(CC)CNC(=O)c1ncn[nH]1 (stereo not drawn)	i	i	i	i	i
N=c1c(C(=O)NC2CCCC2)cc2c(=O)n3ccccc3nc2n1CCN1CCOCC1	i	76.9	99.2	99.1	i
O=C(O)CSc1nnc(NC(=O)CN2CCOCC2)s1	nt	nt	nt	i	nt
